According to ChEMBL document CHEMBL5724801, “EUbOPEN Chemogenomics Library - Multiplex” (2024):
“And” between values parts separate entries of the source, which are not always exact repeats. Identical values can stand only once.

Test system: HEK-293T
Experiment: Multiplex assay against HEK293T
Format: toxicity, cell-based
Conditions: human
Summary of the method: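 Cells stained live at seeding with Hoechst33342, BioTracker Green Microtubule Cytoskeleton Dye, MitoTracker Red and Annexin V Alexa Fluor 680 were imaged on a CQ1 microscope at 37°C and 5% CO2 after compound addition. Their classification by CellPathfinder machine-learning gating ran from Hoechst high-intensity objects versus normal cells, to healthy, pyknosed or fragmented nuclei among normal cells, to mitotic or apoptotic among pyknosed cells. Tubulin, mitochondrial-mass and membrane-permeability phenotypes are per cents of healthy-nucleus cells.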

[1] = 12 h, 1 µM, compound concentration 1 uM
[2] = 12 h, 10 µM, compound concentration 10 uM
[3] = 24 h, 1 µM, compound concentration 1 uM
[4] = 24 h, 10 µM, compound concentration 10 uM
[5] = 48 h, 1 µM, compound concentration 1 uM
[6] = 48 h, 10 µM, compound concentration 10 uM

CC(=O)Nc1cccc2c1c(Sc1ccc(Cl)cc1)c(C)n2CC(=O)O [AZD1981] was tested, and the “Population Apoptotic (%)” value [1] was 37% and 60%, the “Population Fragmented Nuclei (%)” value [1] was 6% and 5% and the “Population Healthy Nuclei (%)” value [1] was 81% and 80%. The “Population Hoechst High Intensity Objects (%)” value [1] was 6% and 8%, the “Population Membrane Permeable-Phenotype (%)” value [1] was 0% and the “Population Mitochondria Different-Phenotype (%)” value [1] was 46% and 57%. The “Population Mitotic Cells (%)” value [1] was 62% and 40%, the “Population Normal (%)” value [1] was 93% and 91% and the “Population Pyknosed Nuclei (%)” value [1] was 11% and 13%. For the same molecule, the “Population Tubulin-Different-Phenotype (%)” value [1] was 28% and 18%, the “Total Cell Count” value [1] was 405 and 314 and the “Population Apoptotic (%)” value [2] was 38% and 60%. The “Population Fragmented Nuclei (%)” value [2] was 8% and 6%, the “Population Healthy Nuclei (%)” value [2] was 78% and 77% and the “Population Hoechst High Intensity Objects (%)” value [2] was 7% and 15%. For the same molecule, the “Population Membrane Permeable-Phenotype (%)” value [2] was 0%, the “Population Mitochondria Different-Phenotype (%)” value [2] was 44% and 60% and the “Population Mitotic Cells (%)” value [2] was 61% and 39%. For the same molecule, the “Population Normal (%)” value [2] was 92% and 84%, the “Population Pyknosed Nuclei (%)” value [2] was 12% and 15% and the “Population Tubulin-Different-Phenotype (%)” value [2] was 29% and 26%. The “Total Cell Count” value [2] was 403 and 318, the “Population Apoptotic (%)” value [3] was 20% and 54% and the “Population Fragmented Nuclei (%)” value [3] was 9% and 7%. The “Population Healthy Nuclei (%)” value [3] was 80%, the “Population Hoechst High Intensity Objects (%)” value [3] was 2% and 9% and the “Population Membrane Permeable-Phenotype (%)” value [3] was 0%. For the same molecule, the “Population Mitochondria Different-Phenotype (%)” value [3] was 33% and 42%, the “Population Mitotic Cells (%)” value [3] was 79% and 45% and the “Population Normal (%)” value [3] was 97% and 90%. For the same molecule, the “Population Pyknosed Nuclei (%)” value [3] was 9% and 11%, the “Population Tubulin-Different-Phenotype (%)” value [3] was 23% and 16% and the “Total Cell Count” value [3] was 568 and 398. For the same molecule, the “Population Apoptotic (%)” value [4] was 40% and 59%, the “Population Fragmented Nuclei (%)” value [4] was 7% and 8% and the “Population Healthy Nuclei (%)” value [4] was 79% and 81%. For the same molecule, the “Population Hoechst High Intensity Objects (%)” value [4] was 4% and 12%, the “Population Membrane Permeable-Phenotype (%)” value [4] was 0% and the “Population Mitochondria Different-Phenotype (%)” value [4] was 28% and 45%. For the same molecule, the “Population Mitotic Cells (%)” value [4] was 59% and 40%, the “Population Normal (%)” value [4] was 95% and 87% and the “Population Pyknosed Nuclei (%)” value [4] was 13% and 9%. The “Population Tubulin-Different-Phenotype (%)” value [4] was 25% and 19%, the “Total Cell Count” value [4] was 526 and 387 and the “Population Apoptotic (%)” value [5] was 21% and 38%. The “Population Fragmented Nuclei (%)” value [5] was 15% and 13%, the “Population Healthy Nuclei (%)” value [5] was 78% and 79% and the “Population Hoechst High Intensity Objects (%)” value [5] was 1% and 3%. The “Population Membrane Permeable-Phenotype (%)” value [5] was 1%, the “Population Mitochondria Different-Phenotype (%)” value [5] was 18% and 20% and the “Population Mitotic Cells (%)” value [5] was 78% and 61%. The “Population Normal (%)” value [5] was 98% and 96%, the “Population Pyknosed Nuclei (%)” value [5] was 6% and the “Population Tubulin-Different-Phenotype (%)” value [5] was 10% and 12%. For the same molecule, the “Total Cell Count” value [5] was 908 and 570, the “Population Apoptotic (%)” value [6] was 37% and 33% and the “Population Fragmented Nuclei (%)” value [6] was 14% and 16%. The “Population Healthy Nuclei (%)” value [6] was 78%, the “Population Hoechst High Intensity Objects (%)” value [6] was 2% and 4% and the “Population Membrane Permeable-Phenotype (%)” value [6] was 0%. The “Population Mitochondria Different-Phenotype (%)” value [6] was 18% and 26%, the “Population Mitotic Cells (%)” value [6] was 62% and 66% and the “Population Normal (%)” value [6] was 97% and 95%. For the same molecule, the “Population Pyknosed Nuclei (%)” value [6] was 7% and 5%, the “Population Tubulin-Different-Phenotype (%)” value [6] was 11% and the “Total Cell Count” value [6] was 751 and 556.
In the case of COCCNc1cc(NC(=O)N2CCCc3cc(CN4CCN(C)CC4=O)c(C=O)nc32)ncc1C#N [FGF401], the “Population Apoptotic (%)” value [1] is reported as 5.7% and 11.57%, the “Population Fragmented Nuclei (%)” value [1] is reported as 1.49% and 2.8% and the “Population Hoechst High Intensity Objects (%)” value [1] is reported as 0%. The “Population Membrane Permeable-Phenotype (%)” value [1] was 1.74% and 5.56%, the “Population Mitotic Cells (%)” value [1] was 94.3% and 88.43% and the “Population Normal (%)” value [1] was 100%. The “Population Pyknosed Nuclei (%)” value [1] was 47.16% and 84.62%, the “Population Tubulin-Different-Phenotype (%)” value [1] was 6.4% and 11.11% and the “Total Cell Count” value [1] was 335 and 143. The “Population Fragmented Nuclei (%)” value [2] was 2.52% and 7.02%, the “Population Hoechst High Intensity Objects (%)” value [2] was 0% and the “Population Membrane Permeable-Phenotype (%)” value [2] was 0.56% and 0%. For the same molecule, the “Population Mitochondria Different-Phenotype (%)” value [2] was 28.09% and 26.67%, the “Population Mitotic Cells (%)” value [2] was 94.7% and 80.22% and the “Population Normal (%)” value [2] was 100%. The “Population Pyknosed Nuclei (%)” value [2] was 41.51% and 79.82%, the “Total Cell Count” value [2] was 318 and 114 and the “Population Apoptotic (%)” value [3] was 13.08% and 17.17%. The “Population Fragmented Nuclei (%)” value [3] was 0.93% and 3.47%, the “Population Healthy Nuclei (%)” value [3] was 74.95% and 27.78% and the “Population Hoechst High Intensity Objects (%)” value [3] was 0%. For the same molecule, the “Population Membrane Permeable-Phenotype (%)” value [3] was 1.49% and 2.5%, the “Population Mitochondria Different-Phenotype (%)” value [3] was 17.33% and 12.5% and the “Population Mitotic Cells (%)” value [3] was 86.92% and 82.83%. For the same molecule, the “Population Normal (%)” value [3] was 100%, the “Population Pyknosed Nuclei (%)” value [3] was 24.12% and 68.75% and the “Population Tubulin-Different-Phenotype (%)” value [3] was 19.8% and 10%. The “Population Apoptotic (%)” value [4] was 12.61% and 19.59%, the “Population Fragmented Nuclei (%)” value [4] was 1.6% and 5.3% and the “Population Hoechst High Intensity Objects (%)” value [4] was 0%. The “Population Membrane Permeable-Phenotype (%)” value [4] was 1.05% and 3.57%, the “Population Mitochondria Different-Phenotype (%)” value [4] was 16.84% and 25% and the “Population Mitotic Cells (%)” value [4] was 87.39% and 80.41%. For the same molecule, the “Population Normal (%)” value [4] was 100%, the “Population Tubulin-Different-Phenotype (%)” value [4] was 19.21% and 17.86% and the “Population Apoptotic (%)” value [5] was 7.89% and 20.99%. For the same molecule, the “Population Fragmented Nuclei (%)” value [5] was 2.1% and 1.11%, the “Population Healthy Nuclei (%)” value [5] was 85.6% and 53.89% and the “Population Hoechst High Intensity Objects (%)” value [5] was 0%. For the same molecule, the “Population Membrane Permeable-Phenotype (%)” value [5] was 6.24% and 0%, the “Population Mitochondria Different-Phenotype (%)” value [5] was 18.81% and 29.9% and the “Population Mitotic Cells (%)” value [5] was 92.11% and 79.01%. For the same molecule, the “Population Normal (%)” value [5] was 100%, the “Population Fragmented Nuclei (%)” value [6] was 3.22% and 0% and the “Population Healthy Nuclei (%)” value [6] was 84.41% and 59.29%. For the same molecule, the “Population Hoechst High Intensity Objects (%)” value [6] was 0% and 0.71%, the “Population Membrane Permeable-Phenotype (%)” value [6] was 4.23% and 1.2% and the “Population Mitochondria Different-Phenotype (%)” value [6] was 18.89% and 40.96%. For the same molecule, the “Population Mitotic Cells (%)” value [6] was 94.37% and 80.7% and the “Population Normal (%)” value [6] was 100% and 99.29%.
